Tests used:
Adenosine receptor A1 [1] = target: T1, Adenosine receptor A1 (Homo sapiens, UniProt P30542); assay: Displacement of […] from human adenosine A1 receptor expressed in CHO cells by scintillation counting in presence of 10 uM allosteric modulator PD-81723; type: cell-based
T1 sequence (P30542 whole entry): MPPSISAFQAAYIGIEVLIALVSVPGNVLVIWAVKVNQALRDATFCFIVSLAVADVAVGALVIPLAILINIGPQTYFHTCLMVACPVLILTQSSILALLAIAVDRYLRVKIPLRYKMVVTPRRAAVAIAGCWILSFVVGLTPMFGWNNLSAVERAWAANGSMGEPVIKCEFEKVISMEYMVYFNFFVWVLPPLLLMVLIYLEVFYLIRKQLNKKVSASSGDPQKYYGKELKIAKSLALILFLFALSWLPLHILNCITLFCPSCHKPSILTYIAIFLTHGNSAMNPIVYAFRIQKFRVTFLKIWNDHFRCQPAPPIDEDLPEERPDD
Outline: (§1)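 Equilibrium competition in 50 mM Tris HCl pH 7.4 with 0.8 IU/mL adenosine deaminase and 1.6 nM [3H]DPCPX. Increasing ligand concentrations ± 10 μM PD81,723. CHO-hA1 membranes (10 μg protein) incubated 1 h at 25 °C. GF/B filtration, scintillation counting. Nonspecific binding defined with 10 μM CPA. High- and low-affinity Ki taken from biphasic curves.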

Adenosine receptor A1 [2] = target: T1, Adenosine receptor A1; assay: Displacement of […] from human adenosine A1 receptor expressed in CHO cells by scintillation counting; type: cell-based; outline: as §1
[3] = target: T2, Adenosine receptor A1 (Homo sapiens) (UniProt P30542); assay: Displacement of […] from human adenosine A1 receptor expressed in CHO cells by scintillation counting relative to control; type: cell-based; parameters: concentration or dose not given beside the values; outline: as §1
T2 sequence (whole entry): T1 sequence (P30542 whole entry)

[4] = target: T2, Adenosine receptor A1 (Homo sapiens); assay: Displacement of [3H]CCPA from human adenosine A1 receptor expressed in CHO cells by scintillation counting relative to control; type: cell-based
Outline: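 Filtration and scintillation counting. Nonspecific binding defined with 10 μM CPA. pKi and maximal displacement given as percent of specific binding. pKi compared by one-way ANOVA with Bonferroni test.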

Adenosine receptor A1 [5] = target: T1, Adenosine receptor A1; assay: Enhancement of [3H]CCPA binding to human adenosine A1 receptor expressed in CHO cells by scintillation counting
Adenosine receptor A1 [6] = target: T1, Adenosine receptor A1; assay: Agonist activity at human adenosine A1 receptor expressed in CHO cells assessed as [35S]GTPgammaS binding by scintillation counting; type: functional, cell-based
Outline: (§2)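 CHO-hA1 membranes (5 μg protein) preincubated 30 min at 25 °C in 50 mM Tris, 100 mM NaCl, 10 mM MgCl, pH 7.4 with 3 μM GDP and a concentration range of agonist, with or without 10 μM PD81,723. 0.3 nM (final) [35S]GTPγS then added for 45 min at 25 °C. Filtration, washing, scintillation counting. Emax given as percent of maximal stimulation by the reference agonist. Control and PD81,723 pEC50 compared to give fold shift.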

[7] = target: T2, Adenosine receptor A1 (Homo sapiens); assay: Agonist activity at human adenosine A1 receptor expressed in CHO cells assessed as [35S]GTPgammaS binding by scintillation counting in presence of 10 uM allosteric modulator PD-81723 relative to control; type: functional, cell-based; outline: as §2
[8] = target: T2, Adenosine receptor A1 (Homo sapiens); assay: Agonist activity at human adenosine A1 receptor expressed in CHO cells assessed as [35S]GTPgammaS binding by scintillation counting relative to control; type: functional, cell-based; outline: as §2
[9] = target: T2, Adenosine receptor A1 (Homo sapiens); assay: Selectivity ratio of EC50 for human adenosine A1 receptor-mediated ERK1/2 phosphorylation to EC50 for human adenosine A1 receptor-mediated ERK1/2 phosphorylation in presence of 10 uM allosteric modulator PD-81723 assessed as
Outline: (§3)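 Intact CHO-hA1 cells seeded at 40 000/well. After 6 h, washed and serum-starved in DMEM for 14 h. Pretreated 30 min with 0.8 IU/mL adenosine deaminase, then stimulated 5 min with compound ± 10 μM PD81,723. Lysed; phospho-ERK1/2 read by AlphaScreen SureFire after ≥3 h dark incubation at room temperature. Emax given as percent of the reference agonist. Mean ± SEM of ≥3 experiments. Fold shift in pEC50 versus control.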

Adenosine receptor A1 [10] = target: T1, Adenosine receptor A1; assay: Displacement of […] from human adenosine A1 receptor expressed in CHO cells at high affinity site by scintillation counting; type: cell-based; outline: as §1
[11] = target: T2, Adenosine receptor A1 (Homo sapiens); assay: Agonist activity at human adenosine A1 receptor expressed in CHO cells assessed as stimulation of ERK1/2 phosphorylation in presence of 10 uM allosteric modulator PD-81723 relative to control; type: functional, cell-based; outline: as §3
Adenosine receptor A1 [12] = target: T1, Adenosine receptor A1; assay: Agonist activity at human adenosine A1 receptor expressed in CHO cells assessed as stimulation of ERK1/2 phosphorylation; type: functional, cell-based; outline: as §3
Adenosine receptor A1 [13] = target: T1, Adenosine receptor A1; assay: Displacement of […] from human adenosine A1 receptor expressed in CHO cells at low affinity site by scintillation counting; type: cell-based; outline: as §1
Adenosine receptor A1 [14] = target: T1, Adenosine receptor A1; assay: Agonist activity at human adenosine A1 receptor expressed in CHO cells assessed as [35S]GTPgammaS binding by scintillation counting in presence of 10 uM allosteric modulator PD-81723; type: functional, cell-based; outline: as §2
[15] = target: T2, Adenosine receptor A1 (Homo sapiens); assay: Selectivity ratio of EC50 for human adenosine A1 receptor to EC50 for human adenosine A1 receptor in presence of 10 uM allosteric modulator PD-81723; outline: as §2
[16] = target: T2, Adenosine receptor A1 (Homo sapiens); assay: Agonist activity at human adenosine A1 receptor expressed in CHO cells assessed as stimulation of ERK1/2 phosphorylation relative to control; type: functional, cell-based; outline: as §3
Adenosine receptor A1 [17] = target: T1, Adenosine receptor A1; assay: Agonist activity at human adenosine A1 receptor expressed in CHO cells assessed as stimulation of ERK1/2 phosphorylation in presence of 10 uM allosteric modulator PD-81723; type: functional, cell-based; outline: as §3

SMILES	Ki (Adenosine receptor A1 [1]; read-out: Ki)	Ki (Adenosine receptor A1 [2]; read-out: Ki)	Ki (Adenosine receptor A1 [2]; read-out: pKi (converted))	Activity [3]	Emax [4]	Ki (Adenosine receptor A1 [1]; read-out: pKi (converted))	also measured
Nc1sc2c(c1C(=O)c1ccc(Cl)c(Cl)c1)CCN(CCOc1ccc(Nc3ncnc4c3ncn4[C@@H]3O[C@H](CO)[C@@H](O)[C@H]3O)cc1)C2	469 nM	751 nM	741 nM	100%			
Nc1sc2c(c1C(=O)c1ccc(Cl)c(Cl)c1)CCN(CCCOc1ccc([N+](=O)[O-])cc1)C2					204%		EC50 (Adenosine receptor A1 [5]): 3700 nM
COc1ccc(Nc2ncnc3c2ncn3[C@@H]2O[C@H](CO)[C@@H](O)[C@H]2O)cc1	195 nM	842 nM	832 nM	100%	100%	191 nM	EC50 (Adenosine receptor A1 [6]; read-out: EC50): 142 nM; EC50 (Adenosine receptor A1 [6]; read-out: pEC50 (converted)): 123 nM; Emax [7]: 91%; Emax [8]: 100%; Ratio EC50 [9]: 4.4; Ki (Adenosine receptor A1 [10]; read-out: Ki): 71 nM; Ki (Adenosine receptor A1 [10]; read-out: pKi (converted)): 42.7 nM; Emax [11]: 131%; EC50 (Adenosine receptor A1 [12]; read-out: EC50): 22 nM; EC50 (Adenosine receptor A1 [12]; read-out: pEC50 (converted)): 20.9 nM; Ki (Adenosine receptor A1 [13]; read-out: Ki): 1990 nM; Ki (Adenosine receptor A1 [13]; read-out: pKi (converted)): 1860 nM; EC50 (Adenosine receptor A1 [14]; read-out: EC50): 29 nM; EC50 (Adenosine receptor A1 [14]; read-out: pEC50 (converted)): 30.2 nM; Ratio EC50 [15]: 4.9; Emax [16]: 100%; EC50 (Adenosine receptor A1 [17]; read-out: EC50): 5 nM
Nc1sc2c(c1C(=O)c1ccc(Cl)c(Cl)c1)CCN(CCCCCCOc1ccc(Nc3ncnc4c3ncn4[C@@H]3O[C@H](CO)[C@@H](O)[C@H]3O)cc1)C2	288 nM	419 nM	479 nM	103%		275 nM	
Nc1sc2c(c1C(=O)c1ccc(Cl)c(Cl)c1)CCN(CCCCOc1ccc(Nc3ncnc4c3ncn4[C@@H]3O[C@H](CO)[C@@H](O)[C@H]3O)cc1)C2	313 nM	618 nM		100%			
Nc1sc2c(c1C(=O)c1ccc(Cl)c(Cl)c1)CCN(CCCCCCCOc1ccc(Nc3ncnc4c3ncn4[C@@H]3O[C@H](CO)[C@@H](O)[C@H]3O)cc1)C2	347 nM	450 nM		91%			
Nc1sc2c(c1C(=O)c1ccc(Cl)c(Cl)c1)CCN(CCCCCCCCCCOc1ccc(Nc3ncnc4c3ncn4[C@@H]3O[C@H](CO)[C@@H](O)[C@H]3O)cc1)C2	1360 nM	1470 nM	1260 nM	55%		1290 nM	
Nc1sc2c(c1C(=O)c1ccc(Cl)c(Cl)c1)CCN(CCCCCOc1ccc(Nc3ncnc4c3ncn4[C@@H]3O[C@H](CO)[C@@H](O)[C@H]3O)cc1)C2	114 nM	219 nM	214 nM	100%	97%	110 nM	EC50 (Adenosine receptor A1 [6]; read-out: EC50): 273 nM; EC50 (Adenosine receptor A1 [6]; read-out: pEC50 (converted)): 269 nM; Emax [7]: 97%; Emax [8]: 110%; Ratio EC50 [9]: 1.8; Emax [11]: 131%; EC50 (Adenosine receptor A1 [12]; read-out: EC50): 156 nM; EC50 (Adenosine receptor A1 [12]; read-out: pEC50 (converted)): 151 nM; EC50 (Adenosine receptor A1 [14]; read-out: EC50): 52 nM; Ratio EC50 [15]: 5.2; Emax [16]: 114%; EC50 (Adenosine receptor A1 [17]; read-out: EC50): 89 nM
Nc1sc2c(c1C(=O)c1ccc(Cl)c(Cl)c1)CCN(CCCOc1ccc(Nc3ncnc4c3ncn4[C@@H]3O[C@H](CO)[C@@H](O)[C@H]3O)cc1)C2	268 nM	439 nM	417 nM	100%		245 nM	
Nc1sc2c(c1C(=O)c1ccc(Cl)c(Cl)c1)CCN(CCCCCOc1ccc([N+](=O)[O-])cc1)C2					185%		EC50 (Adenosine receptor A1 [5]): 5200 nM
Nc1sc2c(c1C(=O)c1ccc(Cl)c(Cl)c1)CCN(CCCCCCCCCOc1ccc(Nc3ncnc4c3ncn4[C@@H]3O[C@H](CO)[C@@H](O)[C@H]3O)cc1)C2	651 nM	679 nM	661 nM	83%	79%		EC50 (Adenosine receptor A1 [6]; read-out: EC50): 390 nM; Emax [7]: 105%; Emax [8]: 110%; Ratio EC50 [9]: 1.3; Emax [11]: 122%; EC50 (Adenosine receptor A1 [12]; read-out: EC50): 1070 nM; EC50 (Adenosine receptor A1 [12]; read-out: pEC50 (converted)): 955 nM; EC50 (Adenosine receptor A1 [14]; read-out: EC50): 181 nM; EC50 (Adenosine receptor A1 [14]; read-out: pEC50 (converted)): 178 nM; Ratio EC50 [15]: 2.2; Emax [16]: 123%; EC50 (Adenosine receptor A1 [17]; read-out: EC50): 813 nM; EC50 (Adenosine receptor A1 [17]; read-out: pEC50 (converted)): 692 nM
Nc1sc2c(c1C(=O)c1ccc(Cl)c(Cl)c1)CCN(CCOc1ccc([N+](=O)[O-])cc1)C2					250%		EC50 (Adenosine receptor A1 [5]): 8500 nM
Nc1sc2c(c1C(=O)c1ccc(Cl)c(Cl)c1)CCN(CCCCCCCCOc1ccc(Nc3ncnc4c3ncn4[C@@H]3O[C@H](CO)[C@@H](O)[C@H]3O)cc1)C2	591 nM	836 nM	776 nM	65%		457 nM	
Cc1sc(N)c(C(=O)c2cccc(C(F)(F)F)c2)c1C					140%		
